This is an account of results in ChEMBL document CHEMBL1144043, “Second-generation aspirin and indomethacin prodrugs possessing an O(2)-(acetoxymethyl)-1-(2-carboxypyrrolidin-1-yl)diazenium-1,2-diolate nitric oxide donor moiety: design, synthesis, biological evaluation, and nitric oxide release studies” (J Med Chem, 2008).

The subject of data set [1] is Rattus norvegicus. The experiment in a line: Antiinflammatory activity against carrageenan-induced foot paw edema in rat. The data set is classed as functional. The essentials:
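Carrageenan-induced rat paw edema after oral administration; ED50 taken as the dose lowering the inflammatory response by 50% in the group of animals (n = 4).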

For data set [2], the system named is Rattus norvegicus. The experiment in a line: Analgesic activity against sodium chloride-induced abdominal constriction in rat at 68 umol/kg, po after 30 mins. The data set is classed as functional, Abdomen. The essentials:
(§1)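 4% NaCl-induced writhing (abdominal constriction) assay in rats after oral dosing; writhing inhibition scored at 30 and 60 min post-dose; reported as % inhibition, mean ± SEM, n = 4.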

Data set [3] has as its system Rattus norvegicus. The experiment in a line: Analgesic activity against sodium chloride-induced abdominal constriction in rat at 68 umol/kg, po after 60 mins. The data set is classed as functional, Abdomen. Summed up: as §1
Data set [4] in a line: Effect on nitric oxide release in phosphate-buffered solution at pH 7.4 by Sievers nitric oxide analyzer. The data set is classed as functional. Summed up:
(§2)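 Compound in DMSO injected into a sealed cell holding deoxygenated 0.1 M phosphate buffer (3 mL, pH 7.4) with 50 µM DTPA at 37 °C. NO is carried by N2 purge to a chemiluminescence analyzer, and AUC is converted with a calibration curve to mol NO/mol compound. The time to about 50% of theoretical NO is read graphically from time vs mol NO/min curves.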

Data set [5] in a line: Effect on nitric oxide release in phosphate-buffered solution in presence of porcine liver esterase by Sievers nitric oxide analyzer. The data set is classed as functional. The essentials: (§3)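 Porcine liver esterase (29 units, suspension in 3.2 M ammonium sulfate) in phosphate buffer (3 mL) at pH 8.0, 37 °C; compound injected as a DMSO solution. NO is swept by N2 to a chemiluminescence analyzer and AUC is quantified against a calibration curve. The time to more than 90% of theoretical NO is read graphically from time vs mol NO/min curves.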

Data set [6] can be described thus: Effect on nitric oxide release phosphate-buffered solution assessed as time required to detect about 50% of NO/mol of compound by Sievers nitric oxide analyzer. The data set is classed as functional. Summed up: as §2
Data set [7] in a line: Effect on nitric oxide release assessed as time required to detect more than 90% of NO/mol of compound by Sievers nitric oxide analyzer. The data set is classed as functional. The essentials:
as §3

Data set [8] has as its system Rattus norvegicus. The experiment in a line: Toxicity in rat assessed as ulcer index at 1.38 mmol/kg, po after 6 hrs. As to conditions: in vivo. The data set is classed as organism-based. Summed up:
(§4)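 Rats fasted 24 h (water allowed) were dosed orally in 1.7 mL 1% methylcellulose; vehicle controls received the same. Stomachs were removed 6 h later after CO2 euthanasia. Ulcer index is the summed ulcer length (mm) per stomach averaged over n = 4, given as mean ± SEM.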

Data set [9] concerns Rattus norvegicus. The experiment in a line: Analgesic activity against sodium chloride-induced abdominal constriction in rat at 84 umol/kg, po after 30 mins. The data set is classed as functional, Abdomen. The essentials:
as §1

Data set [10] deals with Rattus norvegicus. The experiment in a line: Analgesic activity against sodium chloride-induced abdominal constriction in rat at 84 umol/kg, po after 60 mins. The data set is classed as functional, Abdomen. Summed up: as §1
Data set [11] relates to Rattus norvegicus. The experiment in a line: Toxicity in rat assessed as ulcer index at 0.08 mmol/kg, po after 6 hrs. The data set is classed as organism-based. The following applies: in vivo. The essentials:
as §4

The test system of data set [12] is Rattus norvegicus. Kind of data set: Analgesic activity against sodium chloride-induced abdominal constriction in rat at 277 umol/kg, po after 30 mins. The data set is classed as functional, Abdomen. The essentials: as §1
Data set [13] deals with Rattus norvegicus. Kind of data set: Analgesic activity against sodium chloride-induced abdominal constriction in rat at 277 umol/kg, po after 60 mins. The data set is classed as functional, Abdomen. Summed up: as §1
Data set [14] deals with Rattus norvegicus. Kind of data set: Analgesic activity against sodium chloride-induced abdominal constriction in rat at 48 umol/kg, po after 30 mins. The data set is classed as functional, Abdomen. Summed up: as §1
The subject of data set [15] is Rattus norvegicus. Kind of data set: Analgesic activity against sodium chloride-induced abdominal constriction in rat at 48 umol/kg, po after 60 mins. The data set is classed as functional, Abdomen. Summed up:
as §1

Structures are written as SMILES.

Molecule `CC(=O)OCO/N=[N+](\[O-])N1CCC[C@H]1C(=O)OCOC(=O)c1ccccc1OC(C)=O` returned a median effective dose (ED50) in the data set with Rattus norvegicus [1] of 314 µmol/kg. For the same molecule, the Activity with Rattus norvegicus [2] was found to be 24.6%; in the data set with Rattus norvegicus [3] it was 65.8%; in data set [4] it was 1.1; in data set [5], 1.9. Further, the TIME in [6] was found to be 43 h; in data set [7] it was 0.04 h. In addition, the UI in the data set with Rattus norvegicus [8] is reported as 0.75.

The molecule `COc1ccc2c(c1)c(CC(=O)O)c(C)n2C(=O)c1ccc(Cl)cc1` [INDOMETHACIN] gave an ED50 in the data set with Rattus norvegicus [1] of 11.8 µmol/kg. The Activity worked out at 51.8% in the data set with Rattus norvegicus [9] and 67.6% in the data set with Rattus norvegicus [10]. Moreover, in the data set on Rattus norvegicus [11], the UI was 64.5.

For `O=C(O)[C@@H]1CCCN1/[N+]([O-])=N/O`, in data set [4], the Activity stood at 2. In addition, the TIME in data set [7] is 0.0005 h.

In the data set with Rattus norvegicus [1], `CC(=O)Oc1ccccc1C(=O)O` [ASPIRIN] returned a 50% effective dose (ED50) of 710 µmol/kg. For the same molecule, the Activity came out at 56.5% with Rattus norvegicus [12] and 64.3% in the data set on Rattus norvegicus [13]. In addition, the UI with Rattus norvegicus [8] stood at 51.4.

`COc1ccc2c(c1)c(CC(=O)OCOC(=O)[C@@H]1CCCN1/[N+]([O-])=N/OCOC(C)=O)c(C)n2C(=O)c1ccc(Cl)cc1` returned an ED50 with Rattus norvegicus [1] of 18.5 µmol/kg. In addition, the Activity in the data set with Rattus norvegicus [14] was 36.3%; in the data set on Rattus norvegicus [15] it was 61.5%; in [4], 1.1; in [5], 1.8. In addition, the values for the TIME in data set [6] and in [7] were 45 h and 0.0533 h, respectively. Besides, the UI in the data set on Rattus norvegicus [11] came to 0.
